In ChEMBL document CHEMBL3826910, “Discovery of 3-(5'-Substituted)-Benzimidazole-5-(1-(3,5-dichloropyridin-4-yl)ethoxy)-1H-indazoles as Potent Fibroblast Growth Factor Receptor Inhibitors: Design, Synthesis, and Biological Evaluation” (J Med Chem, 2016):

What was measured:
NCI-H1581 [1] = assay: Antiproliferative activity against FGFR1-amplified human NCI-H1581 cells after 72 hrs by CCK8/MTT assay; type: functional, cell-based; details: NCI-H1581, 72 h
[2] = molecular target: Fibroblast growth factor receptor 1 (Homo sapiens, UniProt P11362); assay: Inhibition of recombinant human FGFR1 using poly (Glu, Tyr) 4:1 as substrate after 60 mins by ELISA
Fibroblast growth factor receptor 1, sequence (P11362 whole entry): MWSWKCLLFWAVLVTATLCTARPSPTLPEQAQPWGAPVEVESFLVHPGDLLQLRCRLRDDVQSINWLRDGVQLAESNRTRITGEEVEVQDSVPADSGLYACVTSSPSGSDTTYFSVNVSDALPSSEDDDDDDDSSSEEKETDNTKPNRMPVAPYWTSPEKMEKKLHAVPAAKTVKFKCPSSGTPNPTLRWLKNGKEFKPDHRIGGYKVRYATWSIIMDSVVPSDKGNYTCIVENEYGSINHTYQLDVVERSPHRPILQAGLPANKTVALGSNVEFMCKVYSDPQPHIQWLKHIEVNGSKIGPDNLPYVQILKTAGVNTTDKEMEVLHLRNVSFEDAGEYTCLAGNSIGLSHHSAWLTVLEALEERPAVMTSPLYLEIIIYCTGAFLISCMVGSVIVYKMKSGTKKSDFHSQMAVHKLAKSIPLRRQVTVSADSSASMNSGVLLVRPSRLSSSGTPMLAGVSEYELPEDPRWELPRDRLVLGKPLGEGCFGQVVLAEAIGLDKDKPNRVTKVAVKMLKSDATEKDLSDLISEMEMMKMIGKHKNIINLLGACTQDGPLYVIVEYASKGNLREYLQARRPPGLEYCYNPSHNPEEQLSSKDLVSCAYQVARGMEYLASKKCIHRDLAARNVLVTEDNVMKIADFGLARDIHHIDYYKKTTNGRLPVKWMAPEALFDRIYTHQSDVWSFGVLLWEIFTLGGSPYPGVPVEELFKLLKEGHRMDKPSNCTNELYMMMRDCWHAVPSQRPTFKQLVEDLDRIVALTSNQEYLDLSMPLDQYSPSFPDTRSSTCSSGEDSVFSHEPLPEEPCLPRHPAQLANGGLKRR

[3] = molecular target: Vascular endothelial growth factor receptor 2 (Homo sapiens, UniProt P35968); assay: Inhibition of recombinant human VEGFR2 using poly (Glu, Tyr) 4:1 as substrate after 60 mins by ELISA
Vascular endothelial growth factor receptor 2, sequence (P35968 whole entry): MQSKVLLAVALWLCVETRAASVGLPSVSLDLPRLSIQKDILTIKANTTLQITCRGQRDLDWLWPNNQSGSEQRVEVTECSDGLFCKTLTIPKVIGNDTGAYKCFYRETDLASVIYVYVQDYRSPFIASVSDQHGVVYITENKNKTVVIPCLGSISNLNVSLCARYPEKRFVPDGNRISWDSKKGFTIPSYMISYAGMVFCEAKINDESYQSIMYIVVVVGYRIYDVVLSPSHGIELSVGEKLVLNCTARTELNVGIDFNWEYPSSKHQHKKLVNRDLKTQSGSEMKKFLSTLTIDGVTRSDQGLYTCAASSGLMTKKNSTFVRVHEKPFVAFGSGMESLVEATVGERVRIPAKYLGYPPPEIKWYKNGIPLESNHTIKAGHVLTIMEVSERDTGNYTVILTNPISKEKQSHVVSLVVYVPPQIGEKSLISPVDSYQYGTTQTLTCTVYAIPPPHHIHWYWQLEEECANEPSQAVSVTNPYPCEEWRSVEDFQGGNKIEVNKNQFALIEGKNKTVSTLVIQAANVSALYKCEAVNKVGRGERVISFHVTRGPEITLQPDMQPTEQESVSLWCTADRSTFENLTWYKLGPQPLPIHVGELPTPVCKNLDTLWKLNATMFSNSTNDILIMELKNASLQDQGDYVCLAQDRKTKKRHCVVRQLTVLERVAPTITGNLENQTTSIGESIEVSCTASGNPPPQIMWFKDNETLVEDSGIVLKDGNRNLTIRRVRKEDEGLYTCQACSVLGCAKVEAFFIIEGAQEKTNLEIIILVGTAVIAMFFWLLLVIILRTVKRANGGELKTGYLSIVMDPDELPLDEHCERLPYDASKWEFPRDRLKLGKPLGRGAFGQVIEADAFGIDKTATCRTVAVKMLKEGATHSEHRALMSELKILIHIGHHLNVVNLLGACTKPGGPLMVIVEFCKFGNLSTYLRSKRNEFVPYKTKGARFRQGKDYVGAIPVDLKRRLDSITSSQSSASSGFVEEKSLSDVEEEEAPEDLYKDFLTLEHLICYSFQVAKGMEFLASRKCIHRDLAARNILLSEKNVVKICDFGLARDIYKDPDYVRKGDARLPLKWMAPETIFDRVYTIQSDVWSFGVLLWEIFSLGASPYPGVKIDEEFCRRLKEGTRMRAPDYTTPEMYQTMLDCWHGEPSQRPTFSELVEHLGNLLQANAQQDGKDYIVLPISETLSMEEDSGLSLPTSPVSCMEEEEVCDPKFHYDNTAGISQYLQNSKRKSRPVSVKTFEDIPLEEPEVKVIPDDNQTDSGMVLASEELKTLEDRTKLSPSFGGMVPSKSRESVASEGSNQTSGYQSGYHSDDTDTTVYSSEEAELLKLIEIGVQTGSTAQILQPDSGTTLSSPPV

cells [4] = details: Homo sapiens, RT-112, 72 h
cells [5] = details: Homo sapiens, SNU-16, 72 h
cells [6] = details: Homo sapiens, KG-1, 72 h
NCI-H1581 [7] = assay: Antitumor activity against human NCI-H1581 cells xenografted in nude mouse assessed as tumor growth inhibition at 20 mg/kg administered as qd for 21 days measured on day 21 post last dose relative to vehicle-treated control; type: functional; details: NCI-H1581, 504 h, read-out: TGI
[8] = Half life in Sprague-Dawley rat at 1 mg/kg, iv; type: ADME, organism-based; details: in vivo
[9] = Cmax in Sprague-Dawley rat at 1 mg/kg, iv; type: ADME, organism-based; parameters: dose 1 mg/kg, route intravenous; details: in vivo
[10] = Tmax in Sprague-Dawley rat at 5 mg/kg, po; type: ADME, organism-based; details: in vivo
Method in brief: (§1)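 Male SD rats (n = 3) dosed orally by gavage at 5 mg/kg as a suspension in 0.5% CMC-Na. Quantified by LC-MS/MS. An IV arm (1 mg/kg) was run in parallel.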

[11] = Clearance in Sprague-Dawley rat at 1 mg/kg, iv; type: ADME, organism-based; details: in vivo
[12] = AUC (0 to infinity) in Sprague-Dawley rat at 1 mg/kg, iv; type: ADME, organism-based; parameters: dose 1 mg/kg, time infinity, route intravenous; details: in vivo
[13] = Volume of distribution at steady state in Sprague-Dawley rat at 1 mg/kg, iv; type: ADME, organism-based; details: in vivo, read-out: Vdss
[14] = AUC (0 to infinity) in Sprague-Dawley rat at 5 mg/kg, po; type: ADME, organism-based; parameters: dose 5 mg/kg, route oral, time infinity; details: in vivo; method in brief: as §1
[15] = Oral bioavailability in Sprague-Dawley rat at 5 mg/kg; type: ADME, organism-based; details: in vivo; method in brief: as §1
[16] = Cmax in Sprague-Dawley rat at 5 mg/kg, po; type: ADME, organism-based; parameters: dose 5 mg/kg, route oral; details: in vivo; method in brief: as §1

SMILES	IC50 (NCI-H1581 [1]) [nM]	further results
COc1ccc2[nH]c(-c3n[nH]c4ccc(OC(C)c5c(Cl)cncc5Cl)cc34)nc2c1 (stereo not drawn)	315	
CC(Oc1ccc2[nH]nc(-c3nc4ccccc4o3)c2c1)c1c(Cl)cncc1Cl (stereo not drawn)	3040	
CC(Oc1ccc2[nH]nc(-c3nc4c(N5CCCCC5)cccc4[nH]3)c2c1)c1c(Cl)cncc1Cl (stereo not drawn)		IC50 [2]: > 1000 nM
CC(Oc1ccc2[nH]nc(-c3nc4ccccc4s3)c2c1)c1c(Cl)cncc1Cl (stereo not drawn)	> 10000	
CC(Oc1ccc2[nH]nc(-c3nc4cc(N5CCN(C)CC5)ccc4[nH]3)c2c1)c1c(Cl)cncc1Cl (stereo not drawn)	1	IC50 [2]: 1 nM; IC50 [3]: 8 nM
COCCNc1ccc2[nH]c(-c3n[nH]c4ccc(OC(C)c5c(Cl)cncc5Cl)cc34)nc2c1 (stereo not drawn)	1.2	
Clc1cncc(Cl)c1COc1ccc2[nH]nc(-c3nc4cc(N5CCCCC5)ccc4[nH]3)c2c1	159	
C[C@H](Oc1ccc2[nH]nc(-c3nc4cc(N5CCN(C)CC5)ccc4[nH]3)c2c1)c1c(Cl)cncc1Cl	130	IC50 [2]: 9.4 nM
Cc1cccc2[nH]c(-c3n[nH]c4ccc(OC(C)c5c(Cl)cncc5Cl)cc34)nc12 (stereo not drawn)	> 10000	
CNc1ccc2[nH]c(-c3n[nH]c4ccc(OC(C)c5c(Cl)cncc5Cl)cc34)nc2c1 (stereo not drawn)	5.5	
C[C@@H](Oc1ccc2[nH]nc(/C=C/c3cnn(CCO)c3)c2c1)c1c(Cl)cncc1Cl [LY-2874455]	< 0.5	IC50 [3]: 5.8 nM
Cc1ccc2[nH]c(-c3n[nH]c4ccc(OC(C)c5c(Cl)cncc5Cl)cc34)nc2c1 (stereo not drawn)	922	
CCC(Oc1ccc2[nH]nc(-c3nc4cc(N5CCCCC5)ccc4[nH]3)c2c1)c1c(Cl)cncc1Cl (stereo not drawn)	380	
CC(Oc1ccc2[nH]nc(-c3nc4cc(CCO)ccc4[nH]3)c2c1)c1c(Cl)cncc1Cl (stereo not drawn)	3.3	IC50 [3]: 12.6 nM
CC(Oc1ccc2[nH]nc(-c3nc4cc(N5CCOCC5)ccc4[nH]3)c2c1)c1c(Cl)cncc1Cl (stereo not drawn)	2.2	
c1ccc(COc2ccc3[nH]nc(-c4nc5cc(N6CCCCC6)ccc5[nH]4)c3c2)nc1	1230	
c1cncc(COc2ccc3[nH]nc(-c4nc5cc(N6CCCCC6)ccc5[nH]4)c3c2)c1	1860	
CC(Oc1ccc2[nH]nc(-c3nc4cc(N5CCCCC5)ccc4[nH]3)c2c1)c1c(Cl)ccnc1Cl (stereo not drawn)	30.8	

SMILES	IC50 (NCI-H1581 [1]) [nM]	further results
CC(Oc1ccc2[nH]nc(-c3nc4cc(N5CCC(N6CCCCC6)CC5)ccc4[nH]3)c2c1)c1c(Cl)cncc1Cl (stereo not drawn)	10.3	
CC(Oc1ccc2[nH]nc(-c3nc4cc(F)ccc4[nH]3)c2c1)c1c(Cl)cncc1Cl (stereo not drawn)	582	
CC(Oc1ccc2[nH]nc(-c3nc4cc(N5CCCN(C)CC5)ccc4[nH]3)c2c1)c1c(Cl)cncc1Cl (stereo not drawn)	8.1	
CC(Oc1ccc2[nH]nc(-c3cc4ccccc4[nH]3)c2c1)c1c(Cl)cncc1Cl (stereo not drawn)	817	
CCN1CCN(c2ccc3[nH]c(-c4n[nH]c5ccc(OC(C)c6c(Cl)cncc6Cl)cc45)nc3c2)CC1 (stereo not drawn)	5.9	
CC(Oc1ccc2[nH]nc(-c3nc4cc(C5CCN(C)CC5)ccc4[nH]3)c2c1)c1c(Cl)cncc1Cl (stereo not drawn)	1.6	IC50 [3]: 7.8 nM
COc1cc(CCc2cc(NC(=O)c3ccc(N4C[C@@H](C)N[C@@H](C)C4)cc3)n[nH]2)cc(OC)c1 [FEXAGRATINIB]	92.1	IC50 (cells [4]): 88.4 nM; IC50 (cells [5]): 13.4 nM; IC50 (cells [6]): 6.4 nM; inhibition in vivo at 20 mg/kg (NCI-H1581 [7]): 73.9%
CC(Oc1ccc2[nH]nc(-c3nc4cc(N(C)C(=O)CN(C)C)ccc4[nH]3)c2c1)c1c(Cl)cncc1Cl (stereo not drawn)	0.8	IC50 [3]: 2.5 nM
Fc1ccc2c(-c3nc4cc(N5CCC(N6CCCCC6)CC5)ccc4[nH]3)[nH]nc2c1	749	IC50 [2]: 20.3 nM; IC50 [3]: 16.4 nM
c1cc(COc2ccc3[nH]nc(-c4nc5cc(N6CCCCC6)ccc5[nH]4)c3c2)ccn1	5020	
CC(Oc1ccc2[nH]nc(-c3nc4cc(NCCN(C)C)ccc4[nH]3)c2c1)c1c(Cl)cncc1Cl (stereo not drawn)	1.1	
C[C@H](Oc1ccc2[nH]nc(-c3nc4cc(CCO)ccc4[nH]3)c2c1)c1c(Cl)cncc1Cl	> 100	
C[C@@H](Oc1ccc2[nH]nc(-c3nc4cc(CCO)ccc4[nH]3)c2c1)c1c(Cl)cncc1Cl	1.4	half-life [8]: 7.3 h; Cmax [9]: 735 ng/mL; Tmax [10]: 0.8 h; clearance [11]: 28.3 mL/min/kg; AUC(0-inf) [12]: 582 ng·h/mL; Vd [13]: 17.6 L/kg; AUC(0-inf) [14]: 664 ng·h/mL; bioavailability [15]: 22%; Cmax [16]: 195 ng/mL
CC(Oc1ccc2[nH]nc(-c3nc4cc(N5C[C@@H](C)N[C@@H](C)C5)ccc4[nH]3)c2c1)c1c(Cl)cncc1Cl (stereo partly drawn)	1.9	IC50 [3]: 9 nM
Clc1cnccc1COc1ccc2[nH]nc(-c3nc4cc(N5CCCCC5)ccc4[nH]3)c2c1	3070	
CC(Oc1ccc2[nH]nc(-c3nc4cc(N5CCCCC5)ccc4[nH]3)c2c1)c1c(Cl)cncc1Cl (stereo not drawn)	14.1	
CC(Oc1ccc2[nH]nc(-c3nc4ccccc4[nH]3)c2c1)c1c(Cl)cncc1Cl (stereo not drawn)	403	
